# Shown are actives, neighbours in structure and some others; about 4% of the full set was active somewhere.
# CHOP UPR activ: apoptotic UPR (CHOP) activation; AID 449763; activation, % at 10 µM; 330,000 compounds, 0.34% hits; CHO-CHOP luciferase reporter, luminescence; percent of tunicamycin response over DMSO baseline;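 active means at 10 µM dose, activation of 40% or more, normalized to positive control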;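 further: 100% = tunicamycin at 10 µg/mL and 0% = DMSO alone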
#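 Dosing – one dose, 10 µM in 0.5% DMSO · System – CHO-CHOP cells, stable luciferase reporter of PERK-eIF2a-CHOP signalling · Input – 500 cells/well · Control set – tunicamycin 10 µg/mL final as positive, DMSO-only wells as negative · Timing – 6 h compound treatment, 37 °C · Measure – % activation vs tunicamycin · Technique – luminescence read with Steady-Glo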
# XBP1 UPR activ: adaptive UPR (XBP1) activation; CHO-XBP1 luciferase reporter, IRE1-XBP1 UPR activation, luminescence; percent of tunicamycin response, DMSO as zero; activation, % at 20 µM; 330,000 compounds, 0.33% hits; AID 463104;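 active means versus positive control, 20 µM dose yields 30% or more activation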;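 further: 100% = tunicamycin at 10 µg/mL and 0% = DMSO only wells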
#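 Material – CHO cell line with stable XBP1 luciferase reporter · Buffer or medium – F12 plus 10% FBS · Compound – single point, 20 µM final compound, 1% DMSO · Schedule – 16-18 h cell attachment at 37 °C, then 6 h compound exposure · Signal – Steady-Glo luminescence read · Benchmarks – high control tunicamycin 10 µg/mL final, low control DMSO vehicle only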
# ABHD5 PLIN5 PPI: blocks binding of human ABHD5 to perilipin-5; Q00G26+Q8WTS1; Split G. princeps luciferase complementation, luminescence, 4 h; inhibition, % at 4 µM; 360,000 compounds, 0.78% hits;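 active means inhibition above the mean inhibition across every tested compound plus 3 SD, cut at about 22% in these data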;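 further: 0% = DMSO only wells and the 100% control is not disclosed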
# Mdm2-MdmX inh: inhibitors of human Mdm2/MdmX interaction; SaOS-2 split-luciferase Mdm2/MdmX complementation, luminescence; inhibition, % at 8 µM; 330,000 compounds, 3% hits; AID 485346;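 active means inhibition of at least 50% at 8 µM in the primary screen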
# Granule exo inh: lytic granule exocytosis inhibition; 360,000 compounds, 0.66% hits; TALL-104 LAMP-1 surface exposure, flow cytometry; cells stimulated with thapsigargin and PMA; inhibition, % at 10 µM;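 active means inhibition above about 55%, limit read from the data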
# Mdm2 MdmX conf: confirmation of human Mdm2/MdmX interaction inhibitors. shares compounds with Mdm2-MdmX inh. Mdm2-MdmX binding, luminescent assay. inhibition, % at 8 µM. 10,000 compounds, 55% hits. AID 489028; in the data active means inhibition above about 40%
# FLuc counter: inhibits full-length luciferase, flagging false Mdm2/MdmX hits; shares compounds with Mdm2-MdmX inh; SaOS-2 full-length luciferase counterscreen, luminescence; inhibition, % at 8 µM; 6,200 compounds, 77% hits; AID 504607;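 active means mean inhibition at 8 µM reaching about 37%, which flags the compound as non-specific, limit read from the data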;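 further: p53-null SaOS-2 cells with luciferase driven by a doxycycline-inducible promoter; compound on cells about two nights before reading with doxycycline added after day one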
# Starred values were filed as active, the others as inactive; nt = no result given.
SMILES,CHOP UPR activ,XBP1 UPR activ,ABHD5 PLIN5 PPI,Mdm2-MdmX inh,Granule exo inh,Mdm2 MdmX conf,others
COc1ccc(NC(=O)CCCNC(=O)Cn2cnc3sc(C)c(C)c3c2=O)cc1Cl,0,-1,3,-22,15,nt,
CCN(CC)c1ccc2cc(/C(N)=N/NC(=O)c3cccs3)c(=O)oc2c1,27,93*,nt,85*,nt,71*,FLuc counter=84*
CCS(=O)(=O)N1N=C(c2cccc(NS(C)(=O)=O)c2)CC1c1cccs1 (stereo not given),1,-2,5,20,-3,nt,
COc1ccccc1C1N=C(c2ccccc2C)NO1 (stereo not given),7,6,-5,-169,-2,nt,
CC(=O)OCC1=C[C@@H]2OC(=O)C3=CO[C@@H](O[C@@H]4O[C@H](CO)[C@@H](O)[C@H](O)[C@H]4O)[C@H]1[C@@H]32,-1,0,-2,22,6,nt,
Cc1ccc(NC(=O)Cc2ccc(Cl)cc2)cc1S(=O)(=O)N1CCCCCC1,4,-1,-14,4,2,nt,
COc1ccc(C(=O)C=Cc2ccc3c(c2)OCO3)cc1OC,nt,nt,1,nt,-3,nt,
O=C(COC(=O)c1ccccc1C(=O)c1ccc(Cl)c([N+](=O)[O-])c1)NC1CC1,19,-4,3,100*,-5,96*,FLuc counter=52*
O=C(Nc1ccc(Cl)cc1)Nc1csc([N+](=O)[O-])c1,14,8,-3,94*,1,76*,FLuc counter=31
COc1ccc(N/C(N)=N/c2nc(C)cc(=O)[nH]2)cc1,3,-1,1,21,-9,nt,
COc1ccc(C(=O)Nc2nc3ccc4nc(C)sc4c3s2)cc1,-1,2,-3,17,4,nt,
O=[N+]([O-])c1ccc(-c2ccc(/C=N/Nc3nc(N4CCCCC4)nc(N4CCCCC4)n3)o2)cc1,6,4,3,77*,-3,15,FLuc counter=75*
CCOc1ccc(NC(=S)N(CCCN2CCCC2)Cc2cccn2Cc2ccc(Cl)cc2)cc1,1,-2,3,65*,0,35,
COc1ccc(O)c(-c2cc(-c3cccc(Br)c3)n[nH]2)c1,8,1,-9,-65,7,nt,
COc1ccc(C(=O)N/N=C(\Cc2ncc[nH]2)c2ccccc2)cc1,-3,1,7,54*,-8,42*,FLuc counter=26
Clc1ccc2c(c1)C(C1=NCCN1)c1ccccc1CS2 (stereo not given),1,1,-4,51*,-1,53*,FLuc counter=48*
O=C(CN1C(=O)/C(=C/c2ccc(F)cc2)SC1=S)N1CCN(CCc2ccccn2)CC1,0,-6,-7,60*,2,-11,
CC(C)(C)OC(=O)C[C@H]1C/C=C\C[C@H](CC(=O)N(CCO)Cc2ccccc2)C(=O)N[C@@H](c2ccccc2)COC1=O,3,0,-4,-28,18,nt,
O=C(c1ccco1)N1CCN(C(=O)C2CCN(S(=O)(=O)c3cccc4nsnc34)CC2)CC1,-1,1,11,20,-6,nt,
COc1cc(S(=O)(=O)N2CCC(N3CCCCC3)CC2)ccc1-n1cnnn1,nt,nt,-9,nt,0,nt,
C[C@@H](C(=O)NC1CCN(Cc2ccccc2)CC1)N1C(=O)N2CCc3c([nH]c4ccccc34)[C@@]2(C)C1=O,0,1,-3,11,13,nt,
CC1(C)CC(=O)C(C(c2ccc(F)cc2)C2C(=O)CC(C)(C)CC2=O)C(=O)C1,1,-3,2,16,-4,nt,
Cc1ccc(-n2cc(-c3ccccc3)c3c(N4CCOCC4)ncnc32)cc1,nt,nt,2,nt,4,nt,
Cc1ccc(S(=O)(=O)c2cc3c(=O)n4ccccc4nc3n(C)c2=N)cc1C,-1,6,1,86*,-1,24,
COc1ccc(/C(N)=N/OC(=O)c2cccc([N+](=O)[O-])c2C)cc1,5,3,-8,33,-4,nt,
C(=N\Nc1nc(-c2cccnc2)nc2ccccc12)/c1ccccc1,5,1,3,8,-4,nt,
COC(=O)c1ccccc1NC(=O)CN1CCN(c2ccccn2)CC1,0,-3,0,6,-1,nt,
CCN1CCN(c2cc(C(C)(C)C)nc3c(-c4ccccc4)c(C)nn23)CC1,5,2,14,54*,6,53*,FLuc counter=67*

# Source: PubChem BioAssay (several laboratories)
